# Laboratory results published in ChEMBL document CHEMBL1932938, “From COX-2 inhibitor nimesulide to potent anti-cancer agent: synthesis, in vitro, in vivo and pharmacokinetic evaluation” (Eur J Med Chem, 2012).
# Experiments:
# SK-BR-3 [1] = assay: Cell cycle arrest in human SK-BR-3 cells assessed as accumulation at S phase at 0.10 uM after 12 hrs using propidium iodide staining by FACS analysis; type: functional
# How it was run: (§1)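 SKBR-3 cells in RPMI1640 with 10% heat-inactivated FBS at 37 °C and 5% CO₂ were treated for the stated times. Cells were fixed overnight in 70% EtOH at −20 °C, then stained with propidium iodide buffer (38 mM sodium citrate pH 7.5, 69 µM PI, 120 µg/mL RNase A) for 15 min at room temperature in the dark. Up to 1×10⁴ gated cells were analyzed by flow cytometry, giving percent distribution per phase.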
# SK-BR-3 [2] = assay: Cell cycle arrest in human SK-BR-3 cells assessed as accumulation at G2/M phase at 0.10 uM after 12 hrs using propidium iodide staining by FACS analysis; type: functional; how it was run: as §1
# SK-BR-3 [3] = assay: Cell cycle arrest in human SK-BR-3 cells assessed as accumulation at G2/M phase at 0.50 uM after 12 hrs using propidium iodide staining by FACS analysis; type: functional; how it was run: as §1
# SK-BR-3 [4] = assay: Cell cycle arrest in human SK-BR-3 cells assessed as accumulation at S phase at 0.10 uM after 18 hrs using propidium iodide staining by FACS analysis; type: functional; how it was run: as §1
# SK-BR-3 [5] = assay: Cell cycle arrest in human SK-BR-3 cells assessed as accumulation at Sub-G1 phase at 0.50 uM after 18 hrs using propidium iodide staining by FACS analysis; type: functional
# SK-BR-3 [6] = assay: Cell cycle arrest in human SK-BR-3 cells assessed as accumulation at S phase at 5 uM after 18 hrs using propidium iodide staining by FACS analysis; type: functional
# SK-BR-3 [7] = assay: Cell cycle arrest in human SK-BR-3 cells assessed as accumulation at G2/M phase at 5 uM after 18 hrs using propidium iodide staining by FACS analysis; type: functional; how it was run: as §1
# SK-BR-3 [8] = assay: Cell cycle arrest in human SK-BR-3 cells assessed as accumulation at Sub-G1 phase at 0.10 uM after 24 hrs using propidium iodide staining by FACS analysis; type: functional
# SK-BR-3 [9] = assay: Cell cycle arrest in human SK-BR-3 cells assessed as accumulation at S phase at 0.50 uM after 24 hrs using propidium iodide staining by FACS analysis; type: functional
# SK-BR-3 [10] = assay: Cell cycle arrest in human SK-BR-3 cells assessed as accumulation at Sub-G1 phase at 5 uM after 24 hrs using propidium iodide staining by FACS analysis; type: functional
# SK-BR-3 [11] = assay: Cell cycle arrest in human SK-BR-3 cells assessed as accumulation at G1 phase at 5 uM after 24 hrs using propidium iodide staining by FACS analysis; type: functional; how it was run: as §1
# SK-BR-3 [12] = assay: Cell cycle arrest in human SK-BR-3 cells assessed as accumulation at S phase at 5 uM after 24 hrs using propidium iodide staining by FACS analysis; type: functional
# K562 = assay: Growth inhibition of human K562 cells after 48 hrs by SRB assay; type: functional
# MOLT-4 = assay: Growth inhibition of human MOLT4 cells after 48 hrs by SRB assay; type: functional
# A549 = assay: Growth inhibition of human A549 cells after 48 hrs by SRB assay; type: functional
# EKVX = assay: Growth inhibition of human EKVX cells after 48 hrs by SRB assay; type: functional
# MDA-MB-435 = assay: Growth inhibition of human MDA-MB-435 cells after 48 hrs by SRB assay; type: functional
# SK-MEL-5 = assay: Growth inhibition of human SK-MEL-5 cells after 48 hrs by SRB assay; type: functional
# ACHN = assay: Growth inhibition of human ACHN cells after 48 hrs by SRB assay; type: functional
# CAKI-1 = assay: Growth inhibition of human Caki1 cells after 48 hrs by SRB assay; type: functional
# MCF7 = assay: Growth inhibition of human MCF7 cells after 48 hrs by SRB assay; type: functional
# [13] = (§2) Growth inhibition of human Hs 578T cells after 48 hrs by SRB assay; type: functional
# Hs-578T = assay: as §2; type: functional
# T47D = assay: Growth inhibition of human T47D cells after 48 hrs by SRB assay; type: functional
# Mus musculus = assay: Acute toxicity in nude mouse assessed as body weight loss at 100 to 400 mg/kg administered as single dose measured after 2 weeks; type: organism-based; parameters: dose 100-400 mg/kg; conditions: in vivo, 336 h
# [14] = Cmax in Sprague-Dawley rat plasma at 20 mg/kg, ip; type: ADME, organism-based; parameters: dose 20 mg/kg, route intraperitoneal
# How it was run: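 Male Sprague–Dawley rats (300–350 g, n=3), fasted overnight, received one i.p. dose in PBS with 0.1% Tween80 and 20% DMSO. Blood (150 µL) was drawn from saphenous and femoral veins into heparinized tubes at 0–24 h, and plasma was stored at –20 °C. Samples underwent tert-butyl methyl ether/n-hexane extraction, then C18 isocratic LC-MS/MS in MRM mode with an internal standard; the method was validated over 0.1–100 ng/mL.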
# [15] = Tmax in Sprague-Dawley rat plasma at 20 mg/kg, ip; type: ADME, organism-based; parameters: dose 20 mg/kg, route intraperitoneal
# How it was run: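 Male Sprague–Dawley rats (300–350 g, n=3), fasted overnight with water allowed. Single 20 mg/kg i.p. dose in PBS with 0.1% Tween80 and 20% DMSO. Blood taken from saphenous and femoral veins into heparinized tubes at 0, 0.25, 0.5, 1, 2, 4, 8 and 24 h. Plasma quantified by LC-MS/MS (MRM, 483.3→404.3) after tert-butyl methyl ether/hexane extraction. Parameters derived non-compartmentally.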
# SK-BR-3 [16] = assay: Cell cycle arrest in human SK-BR-3 cells assessed as accumulation at Sub-G1 phase at 0.50 uM after 3 hrs using propidium iodide staining by FACS analysis; type: functional
# SK-BR-3 [17] = assay: Cell cycle arrest in human SK-BR-3 cells assessed as accumulation at G2/M phase at 0.25 uM after 3 hrs using propidium iodide staining by FACS analysis; type: functional; how it was run: as §1
# SK-BR-3 [18] = assay: Cell cycle arrest in human SK-BR-3 cells assessed as accumulation at S phase at 0.25 uM after 3 hrs using propidium iodide staining by FACS analysis; type: functional
# SK-BR-3 [19] = assay: Cell cycle arrest in human SK-BR-3 cells assessed as accumulation at S phase at 0.25 uM after 6 hrs using propidium iodide staining by FACS analysis; type: functional
# SK-BR-3 [20] = assay: Cell cycle arrest in human SK-BR-3 cells assessed as accumulation at G2/M phase at 0.50 uM after 6 hrs using propidium iodide staining by FACS analysis; type: functional; how it was run: as §1
# [21] = read-out: LC50 (the source's name)
structure (smiles),measurement,setting,value
Cc1ccc(C)c(COc2cc(NC(=O)c3ccc4c(c3)OCO4)ccc2N(C)S(C)(=O)=O)c1,Activity,SK-BR-3 [1],8.17%
same,Activity,SK-BR-3 [2],12.05%
same,Activity,SK-BR-3 [3],24.26%
same,Activity,SK-BR-3 [4],8.71%
same,Activity,SK-BR-3 [5],8.47%
same,Activity,SK-BR-3 [6],6.73%
same,Activity,SK-BR-3 [7],21.8%
same,Activity,SK-BR-3 [8],11.78%
same,Activity,SK-BR-3 [9],11.21%
same,Activity,SK-BR-3 [10],27.62%
same,Activity,SK-BR-3 [11],31.87%
same,Activity,SK-BR-3 [12],11.53%
same,growth inhibition (GI),K562,Dose-dependent effect
same,GI50,"K562; K562, 48 h",40.3 nM
same,TGI,"K562; K562, 48 h",> 100000 nM
same,CC50,"K562; K562, 48 h, read-out: LC50 (the source's name)",> 100000 nM
same,growth inhibition (GI),MOLT-4,Dose-dependent effect
same,GI50,"MOLT-4; MOLT-4, 48 h",163 nM
same,TGI,"MOLT-4; MOLT-4, 48 h",> 100000 nM
same,CC50,"MOLT-4; MOLT-4, 48 h, read-out: LC50 (the source's name)",> 100000 nM
same,growth inhibition (GI),A549,Dose-dependent effect
same,GI50,"A549; A549, 48 h",278 nM
same,TGI,"A549; A549, 48 h",13600 nM
same,CC50,"A549; A549, 48 h, read-out: LC50 (the source's name)",> 100000 nM
same,GI50,EKVX,598 nM
same,TGI,EKVX,> 100000 nM
same,growth inhibition (GI),EKVX,Dose-dependent effect
same,CC50,EKVX; [21],> 100000 nM
same,growth inhibition (GI),MDA-MB-435,Dose-dependent effect
same,GI50,"MDA-MB-435; MDA-MB-435, 48 h",28.5 nM
same,TGI,"MDA-MB-435; MDA-MB-435, 48 h",91.4 nM
same,CC50,"MDA-MB-435; MDA-MB-435, 48 h, read-out: LC50 (the source's name)",> 100000 nM
same,growth inhibition (GI),SK-MEL-5,Dose-dependent effect
same,GI50,"SK-MEL-5; SK-MEL-5, 48 h",253 nM
same,TGI,"SK-MEL-5; SK-MEL-5, 48 h",1650 nM
same,CC50,"SK-MEL-5; SK-MEL-5, 48 h, read-out: LC50 (the source's name)",34100 nM
same,GI50,ACHN,687 nM
same,TGI,ACHN,> 100000 nM
same,growth inhibition (GI),ACHN,Dose-dependent effect
same,CC50,ACHN; [21],> 100000 nM
same,growth inhibition (GI),CAKI-1,Dose-dependent effect
same,TGI,"CAKI-1; CAKI-1, 48 h",> 100000 nM
same,CC50,"CAKI-1; CAKI-1, 48 h, read-out: LC50 (the source's name)",> 100000 nM
same,growth inhibition (GI),MCF7,Dose-dependent effect
same,TGI,"MCF7; MCF7, 48 h",> 100000 nM
same,CC50,"MCF7; MCF7, 48 h, read-out: LC50 (the source's name)",> 100000 nM
same,GI50,[13],87 nM
same,CC50,[13]; [21],> 100000 nM
same,growth inhibition (GI),Hs-578T,Dose-dependent effect
same,GI50,T47D,682 nM
same,TGI,T47D,> 100000 nM
same,growth inhibition (GI),T47D,Dose-dependent effect
same,CC50,T47D; [21],> 100000 nM
same,Activity,Mus musculus,Non-toxic
same,Cmax,[14],1500 ng/mL
same,Tmax,[15],2 h
same,Activity,SK-BR-3 [16],3.43%
same,Activity,SK-BR-3 [17],10.77%
same,Activity,SK-BR-3 [18],16.34%
same,Activity,SK-BR-3 [19],14.95%
same,Activity,SK-BR-3 [20],13.9%
